≈ marks a conversion by molar mass, not a printed value. One block for each molecule: values may come before it.
What was measured:
[1] = target: RNA topoisomerase activity of E. coli topoisomerase I (EcoTop1) (Escherichia coli, UniProt P06612); experiment: RNA topoisomerase inhibition assay; format: biochemical; settings: 10 nM EcoTop1; for inhibitory effect on the RNA topoisomerase activity of EcoTop1: at concentrations up to 50 μM; for concentration at which RNA topoisomerase activity is inhibited: concentration-dependent, 2.5–40 μM tested; for effect on the RNA topoisomerase activity of EcoTop1: even at 80 μM concentrations
[2] = system: human prostate cancer cell line DU-145; experiment: Cytotoxicity; format: cell-based; settings: 48 h treatment, SRB
Procedure, shortened: (§1)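 Cells grown per ATCC protocols, trypsin-EDTA harvested, trypan-blue counted, seeded at […] cells/well, and allowed to recover 24 h (37 °C, 5% CO2). They were then treated in triplicate at final 20, 10, 5, 2.5, 1.25, 0.625 and 0.0625 μM for 48 h. Fixed with cold TCA (16% final, 4 °C, 1 h), stained 15 min with SRB in 1% acetic acid, dye dissolved in 10 mM Tris base, A560 read. IC50 derived from absorbance; study done in duplicate.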

A. baumanni 19606 = experiment: MIC by microbroth dilution; format: cell-based, Acinetobacter baumanni; settings: Acinetobacter, 19606, 24 h, read-out: MIC A. baumanni 19606
Procedure, shortened: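 CLSI microbroth dilution in Mueller-Hinton broth. Strains were grown at 37 °C with shaking to log phase, pelleted, and resuspended in 0.85% saline to OD625 0.1. Final inoculum 5 × 10^5 CFU/mL in 96-well plates, tested in triplicate, incubated 24 h at 37 °C. Growth was read as OD at 625 nm.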

Cytotoxicity = format: cell-based, human; settings: human, DU-145 prostate cancer cells
Procedure, shortened: as §1

[3] = system: Gram-positive bacterial strains; experiment: MIC by microbroth dilution, summary over strains in text; format: cell-based; settings: Shigella flexneri, read-out: MIC values against most Gram-positive strains

Sequence of RNA topoisomerase activity of E. coli topoisomerase I (EcoTop1) (P06612 whole entry): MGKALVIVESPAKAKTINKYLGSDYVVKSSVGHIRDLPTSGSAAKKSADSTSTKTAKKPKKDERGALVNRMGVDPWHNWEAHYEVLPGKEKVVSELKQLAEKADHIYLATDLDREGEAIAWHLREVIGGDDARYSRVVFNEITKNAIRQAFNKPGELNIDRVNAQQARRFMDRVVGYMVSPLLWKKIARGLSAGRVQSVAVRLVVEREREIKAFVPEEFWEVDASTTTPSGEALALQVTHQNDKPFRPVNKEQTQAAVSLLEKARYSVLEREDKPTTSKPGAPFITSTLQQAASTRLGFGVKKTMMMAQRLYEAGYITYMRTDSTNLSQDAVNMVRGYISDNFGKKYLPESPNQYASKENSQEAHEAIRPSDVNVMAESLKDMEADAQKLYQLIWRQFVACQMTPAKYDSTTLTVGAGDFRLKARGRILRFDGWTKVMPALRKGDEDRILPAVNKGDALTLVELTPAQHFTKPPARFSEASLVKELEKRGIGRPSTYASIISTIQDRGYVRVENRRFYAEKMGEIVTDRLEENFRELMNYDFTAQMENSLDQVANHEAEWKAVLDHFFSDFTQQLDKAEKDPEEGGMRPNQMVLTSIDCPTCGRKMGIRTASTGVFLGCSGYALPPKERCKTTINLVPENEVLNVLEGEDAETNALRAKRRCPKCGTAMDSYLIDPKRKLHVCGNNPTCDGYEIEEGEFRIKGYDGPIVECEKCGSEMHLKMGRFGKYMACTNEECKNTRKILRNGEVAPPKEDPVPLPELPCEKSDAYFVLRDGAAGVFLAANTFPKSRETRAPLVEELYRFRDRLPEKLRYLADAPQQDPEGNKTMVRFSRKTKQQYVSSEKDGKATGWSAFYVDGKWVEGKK

Structure (SMILES): C#CCOCCCCCCOc1ccc(-c2nc3ccc(-c4nc5ccc(N6CCN(C)CC6)cc5[nH]4)cc3[nH]2)cc1 [Compound 5, 6-(4-Methylpiperazin-1-yl)-2′-(4-(6-(prop-2-ynyloxy)-hexyloxy)phenyl)-1H,3′H-2,5′-bibenzo[d]imidazole]
inhibitory effect on the RNA topoisomerase activity of EcoTop1 [1]: no discernible inhibitory effect
cytotoxicity to DU-145 compared with Hoechst 33258 [2]: more cytotoxic
MIC (A. baumanni 19606): > 32 µg/mL

Structure (SMILES): C#CCOCCCCCCCCOc1ccc(-c2nc3ccc(-c4nc5ccc(N6CCN(C)CC6)cc5[nH]4)cc3[nH]2)cc1 [Compound 6, 6-(4-Methylpiperazin-1-yl)-2′-(4-(8-(prop-2-ynyloxy)octyloxy)phenyl)-1H,3′H-2,5′-bibenzo[d]imidazole]
concentration at which RNA topoisomerase activity is inhibited [1]: about 10 μM
cytotoxicity to DU-145 compared with Hoechst 33258 [2]: more cytotoxic

Structure (SMILES): C#CCOCCCCCCCCCCOc1ccc(-c2nc3ccc(-c4nc5ccc(N6CCN(C)CC6)cc5[nH]4)cc3[nH]2)cc1 [Compound 7, 6-(4-Methylpiperazin-1-yl)-2′-(4-(10-(prop-2-ynyloxy)decyloxy)phenyl)-1H,3′H-2,5′-bibenzo[d]imidazole]
concentration at which RNA topoisomerase activity is inhibited [1]: about 10 μM
IC50 at 48 h (Cytotoxicity): > 10 µM
MIC (A. baumanni 19606): > 32 µg/mL

MIC (A. baumanni 19606): 16 to 32 µg/mL (≈ 76.1 to 152 µM)
Structure (SMILES): Oc1ccc(-c2nc3ccccc3[nH]2)cc1 [Compound 13, 4-(1H-Benzo[d]imidazol-2-yl)phenol]

MIC (A. baumanni 19606): > 32 µg/mL
Structure (SMILES): CN1CCN(c2ccc3nc(-c4ccc(OCCCNC(=O)OC(C)(C)C)cc4)[nH]c3c2)CC1 [Compound 15, tert-Butyl 3-(4-(6-(4-Methylpiperazin-1-yl)-1H-benzo[d]imidazol-2-yl)phenoxy)propylcarbamate]

MIC (A. baumanni 19606): > 32 µg/mL
Structure (SMILES): CN1CCN(c2ccc3nc(-c4ccc(OCc5cn(CCN=[N+]=[N-])nn5)cc4)[nH]c3c2)CC1 [Compound 19, 2-(4-((1-(2-Azidoethyl)-1H-1,2,3-triazol-4-yl)methoxy)-phenyl)-6-(4-methylpiperazin-1-yl)-1H-benzo[d]imidazole]

Structure (SMILES): CN1CCN(c2ccc3nc(-c4ccc(OCc5cn(CCCCN=[N+]=[N-])nn5)cc4)[nH]c3c2)CC1 [Compound 20]
inhibitory effect on the RNA topoisomerase activity of EcoTop1 [1]: no discernible inhibitory effect

MIC (A. baumanni 19606): > 32 µg/mL
Structure (SMILES): C#Cc1ccc(-c2cn(CCOc3ccc(-c4nc5ccc(N6CCN(C)CC6)cc5[nH]4)cc3)nn2)cc1 [Compound 21, 2-(4-(2-(4-(4-Ethynylphenyl)-1H-1,2,3-triazol-1-yl)ethoxy)-phenyl)-6-(4-methylpiperazin-1-yl)-1H-benzo[d]imidazole]

Structure (SMILES): CN1CCN(c2ccc3nc(-c4ccc5nc(-c6ccc(O)cc6)[nH]c5c4)[nH]c3c2)CC1.Cl.Cl.Cl [Hoechst 33258, reference compound]
IC50 at 48 h (Cytotoxicity): > 10 µM
MIC [3]: 0.3 to 4 µg/mL

Structure (SMILES): CCOc1ccc(-c2nc3cc(-c4nc5cc(N6CCN(C)CC6)ccc5[nH]4)ccc3[nH]2)cc1 [Hoechst 33342, reference compound]
effect on the RNA topoisomerase activity of EcoTop1 [1]: do not have any effect
MIC [3]: 0.3 to 4 µg/mL (≈ 0.663 to 8.84 µM)

Structure (SMILES): CCOc1ccc2nc3cc(N)ccc3c(N)c2c1 [ethacridine, reference compound]
effect on the RNA topoisomerase activity of EcoTop1 [1]: do not have any effect
